# Source: PubChem (several laboratories)
# NPY-Y2 antag: blocks the human neuropeptide Y Y2 receptor | 140,000 compounds, 0.99% hits | P49146 | inhibition, % at 2.7 µM | NPY-Y2 expressing cells, antagonist mode; in the data active means inhibition above about 17%
# Target sequence (P49146 whole entry, looked up): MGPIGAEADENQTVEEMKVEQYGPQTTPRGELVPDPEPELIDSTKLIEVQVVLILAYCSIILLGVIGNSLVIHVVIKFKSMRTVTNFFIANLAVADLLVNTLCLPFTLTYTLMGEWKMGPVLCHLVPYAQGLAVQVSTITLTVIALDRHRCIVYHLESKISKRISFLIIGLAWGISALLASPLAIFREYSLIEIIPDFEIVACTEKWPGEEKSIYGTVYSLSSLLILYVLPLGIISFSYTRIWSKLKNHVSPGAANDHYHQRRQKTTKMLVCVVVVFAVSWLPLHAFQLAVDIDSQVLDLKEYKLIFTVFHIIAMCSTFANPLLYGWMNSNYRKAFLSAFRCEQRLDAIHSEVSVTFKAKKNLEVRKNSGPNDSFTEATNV
# NPY-Y2 PAM-ag: potentiates or activates human NPY-Y2 receptor; P49146; 220,000 compounds, 0.45% hits; cells expressing NPY-Y2, potentiator/agonist read-out; AID 1359; activation, % at 3.6 µM; in the data active means activation above about 27%;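 further: cells stimulated with NPY near EC25 plus isoproterenol at EC100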
# RAM network inh: blocks the yeast RAM network | S. cerevisiae dse1pr::URA3 reporter, 5-FOA growth OD615, 2 d; analog-sensitive cbk1-as2 kinase mutant strain | inhibition, % at 50 µM | 190,000 compounds, 1.8% hits;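 active means inhibition above a set limit, 3 SD over mean compound inhibition, cut at about 8.4% in these data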;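 further: inhibition rescues growth on 5-FOA so higher OD means more RAM inhibition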
# NPY-Y1 antag: blocks the human neuropeptide Y Y1 receptor; inhibition, % at 3.6 µM; HEK293-CNG Y1 cells, membrane potential fluorescence; NPY at EC95, then isoproterenol; AID 1040; 200,000 compounds, 1% hits;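 active means inhibition above the campaign mean inhibition of all tested compounds plus 3 SD, cut at about 20% in these data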
# Target sequence (P25929 whole entry, looked up): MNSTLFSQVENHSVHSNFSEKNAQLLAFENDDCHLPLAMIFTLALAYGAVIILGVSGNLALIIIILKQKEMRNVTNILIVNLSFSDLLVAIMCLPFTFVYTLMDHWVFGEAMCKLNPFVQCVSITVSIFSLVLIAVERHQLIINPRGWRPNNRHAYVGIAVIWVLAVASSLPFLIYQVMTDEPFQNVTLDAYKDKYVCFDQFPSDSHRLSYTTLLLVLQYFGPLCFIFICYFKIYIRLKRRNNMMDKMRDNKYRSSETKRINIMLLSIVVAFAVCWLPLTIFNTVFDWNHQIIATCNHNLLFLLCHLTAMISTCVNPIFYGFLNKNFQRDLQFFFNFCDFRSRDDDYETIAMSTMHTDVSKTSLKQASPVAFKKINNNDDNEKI
#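 Test system – HEK293 Y1/CNG channel cell line · Also added – NPY agonist 25 nM, then isoproterenol 1 µM plus Ro 20-1724 25 µM · Compound dosing – one concentration, 3.6 µM, in 0.4% DMSO · Schedule – compound incubation 1 h at room temperature, readout 45 min post-stimulation · Technique – fluorescence, membrane potential probe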
# INS promoter inh: TRM-6 insulin promoter activity inhibition | 130,000 compounds, 0.9% hits | inhibition, % at 2 µM | TRM-6 cells, insulin promoter-eGFP reporter, imaging; reporter expression induced with tamoxifen;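 active means inhibition above the mean plus 3 SD, with well images judged a real hit on visual review, cut at about 60% in these data, passing the limit was not always enough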
# NPY1 pot ag: potentiators or agonists of human neuropeptide Y receptor Y1; P25929; NPY-Y1 expressing cells, potentiator/agonist activation; 220,000 compounds, 0.37% hits; activation, % at 3.6 µM; in the data active means activation above about 33%, passing the limit was not always enough;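 further: cells stimulated with NPY at EC10 then isoproterenol at EC100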
# NPY-Y2 confirm: confirmation of human NPY-Y2 receptor potentiators or agonists; shares compounds with NPY-Y2 PAM-ag; cell-based NPY-Y2 potentiator/agonist assay; activation, % at 3.6 µM; 450 compounds, 20% hits; in the data active means activation above about 33%
# NPY-Y1 potentiator: potentiates or activates NPY-Y1, counter-screen for NPY-Y2 hits. activation, % at 3.6 µM. 450 compounds, 20% hits. shares compounds with NPY-Y2 PAM-ag. Y1 HEK293-CNG cells, membrane potential fluorescence. AID 1651; in the data active means activation above about 45%;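 further: cells stimulated with submaximal NPY then isoproterenol with phosphodiesterase inhibitor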
# NPY-Y1 agonist 2: human NPY-Y1 agonism as NPY-Y2 potentiator counter-screen; HEK293 Y1-CNGC, membrane potential fluorescence; AID 1702; activation, % at 3.6 µM; 450 compounds, 37% hits; shares compounds with NPY-Y2 PAM-ag;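 active means activation above the mean of DMSO-only control wells plus 3 SD, cut at about 18% in these data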;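 further: cells stimulated with 1 µM isoproterenol plus the PDE inhibitor Ro 20-1724; Y1 agonists lower the membrane potential dye signal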
# CNGC inh: blocks CNG channel activity, counter-screen for NPY-Y2 potentiators. shares compounds with NPY-Y2 PAM-ag. HEK293-CNG parental, isoproterenol cAMP, membrane potential fluorescence. inhibition, % at 3.6 µM. 450 compounds, 32% hits. AID 1703;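 active means inhibition above the control-well mean plus 3 SD of those wells, cut at about 22% in these data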
# NPY-Y2 ag 2: counter-screen for NPY-Y2 potentiators: agonists of human NPY-Y2; AID 1710; activation, % at 3.6 µM; shares compounds with NPY-Y2 PAM-ag; HEK293 Y2/CNGC cells, membrane potential fluorescence, agonist mode; 450 compounds, 56% hits;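 active means activation above the mean of solvent-only control wells plus 3 SD, cut at about 10% in these data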;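 further: cells stimulated by isoproterenol with no NPY added so direct agonism is tested; agonism lowers probe fluorescence through less cAMP and CNG channel opening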
# Hits are given with their value; i = inactive; nt = no result given. A selection: hits, their analogues and other compounds. The true share with any hit is near 3.8%.
SMILES,NPY-Y2 antag,NPY-Y2 PAM-ag,RAM network inh,NPY-Y1 antag,INS promoter inh,NPY1 pot ag,NPY-Y2 confirm,NPY-Y1 potentiator,NPY-Y1 agonist 2,CNGC inh,NPY-Y2 ag 2
C[C@]12CC[C@@H]3c4ccc(O)cc4CC[C@H]3[C@@H]1CCC2=O,i,i,i,i,i,i,nt,nt,nt,nt,nt
Cc1nn(Cc2ccc(Cl)cc2)c(C)c1NC(=O)CSc1n[nH]c(C)c1[N+](=O)[O-],i,28.6,i,i,i,i,i,i,i,i,26.5
O=C(c1cc2c(s1)-c1ccccc1OC2)N1CCN(c2ccccc2)CC1,i,i,i,i,nt,i,nt,nt,nt,nt,nt
COc1cc(C(=S)N2CCN(c3ccccc3Cl)CC2)cc(O)c1O,nt,30.7,i,i,nt,i,i,i,i,i,23.0
O=C(O)c1cccc(CSc2nnc(-c3ccco3)o2)c1,i,i,i,i,i,i,nt,nt,nt,nt,nt
Cc1ccc(C)c(NC(=O)/C(C#N)=C/c2cn(CC(=O)NCc3ccco3)c3ccccc23)c1,i,i,i,i,i,i,nt,nt,nt,nt,nt
Nc1nnc(CC(=O)Nc2ccccc2)s1,nt,47.1,nt,nt,nt,i,i,i,i,i,i
O=c1[nH][nH]c2ccccc2c1=O,nt,87,nt,nt,nt,i,i,i,i,i,i
CCOc1ccc(Oc2cc(N)cc([N+](=O)[O-])c2)cc1,nt,i,i,i,i,i,nt,nt,nt,nt,nt
CCC(C)(C)NC(=O)C(c1cccn1C)N(Cc1ccccc1)C(=O)Cn1nnc2ccccc21 (stereo not given),i,60.8,i,i,i,i,i,i,i,i,i
O=C1NC(=O)/C(=C/c2cccc([N+](=O)[O-])c2)N1,nt,i,nt,nt,nt,i,nt,nt,nt,nt,nt
O=C(/C=C/c1ccc([N+](=O)[O-])cc1)NCCc1ccc(F)cc1,nt,46,i,i,nt,i,i,i,i,i,i
CCOC(=O)C1=C(Cn2cnc3ccccc32)NC(=O)NC1c1cc(C)ccc1C (stereo not given),i,33,i,i,i,i,i,i,20,23,23
OCCN(CCO)c1ccc(C(c2ccccc2Cl)c2ccc(N(CCO)CCO)cc2Cl)c(Cl)c1,i,34.2,i,i,i,i,34.7,47.5,30.9,37.4,38.6
CSc1ccc(NC(=O)c2cccnc2)cc1C#N,nt,i,i,i,nt,i,nt,nt,nt,nt,nt
COc1ccccc1N1CCN(CC(=O)Nc2ccc(-n3cnnn3)cc2)CC1,nt,i,i,i,i,i,nt,nt,nt,nt,nt
Cc1nc2ccc(S(=O)(=O)NC(C(=O)Nc3nccs3)C(C)C)cc2s1 (stereo not given),i,i,i,i,i,i,nt,nt,nt,nt,nt
CC(=O)OCc1c(C)cc(C)c(/C=C(/C#N)C(N)=O)c1C,nt,i,i,i,nt,i,nt,nt,nt,nt,nt
O=c1cc(-c2c(F)c(F)c(F)c(F)c2F)oc2c(F)c(F)c(F)c(F)c12,i,i,i,i,nt,i,nt,nt,nt,nt,nt
COc1ccc(Cc2nnc(NS(=O)(=O)c3ccc(Cl)cc3)s2)cc1OC,nt,i,i,i,nt,i,nt,nt,nt,nt,nt
Cc1ccc(Nc2nc(-c3ccncc3)cs2)cc1,nt,35.6,i,i,i,i,34.7,47.6,60.2,48.8,45.8
c1ccc2c(c1)CCN(C1=Nc3cccc4cccc1c34)C2,nt,33,i,i,i,i,64,88,62,62,61
CC1CCN(CCOc2ccccc2-c2ccccc2)CC1,i,i,i,i,i,i,nt,nt,nt,nt,nt
CCOC(=O)c1c(C)[nH]c(C(=O)COC(=O)c2ccc(O)cc2)c1C,nt,45,nt,nt,nt,i,i,i,i,i,i
OC1(c2ccc(F)cc2)CSC(=Nc2cccnc2)N1Cc1ccco1 (stereo not given),nt,33.5,i,i,i,i,i,i,i,i,i
SMILES,NPY-Y2 antag,NPY-Y2 PAM-ag,RAM network inh,NPY-Y1 antag,INS promoter inh,NPY1 pot ag,NPY-Y2 confirm,NPY-Y1 potentiator,NPY-Y1 agonist 2,CNGC inh,NPY-Y2 ag 2
Cc1cc(C)cc(NC(=S)N2CCC(N(C)CC3CCCO3)CC2)c1 (stereo not given),nt,31,i,i,i,i,i,i,i,i,i
Clc1ccccc1CN1CCN(/N=C/C=C\c2ccco2)CC1,nt,i,i,i,nt,i,nt,nt,nt,nt,nt
O=C(O)c1nccnc1C(=O)Nc1ccc(Oc2c(Cl)cccc2Cl)nc1,nt,73,nt,nt,nt,i,i,i,i,i,i
FC(F)(F)c1cc(Cl)c2nnc(C(F)(F)Cl)n2c1,nt,i,i,i,nt,i,nt,nt,nt,nt,nt
Cc1ccc(N2C(SCC(=O)O)=NC(=Nc3cccc(C)c3)C23CCCC3)cc1,nt,70,i,i,nt,i,i,i,i,i,i
CC(C)c1cccc(C(C)C)c1NC(=S)Nc1cccc(Cl)c1,nt,i,nt,nt,nt,i,nt,nt,nt,nt,nt
CCN(CC(=O)Nc1c(F)cccc1F)C(=O)Cc1ccccc1,nt,i,i,i,nt,i,nt,nt,nt,nt,nt
O=C(CCCOc1ccc(Cl)cc1Cl)N/N=C/c1ccccc1O,i,i,i,i,nt,i,nt,nt,nt,nt,nt
CCN(CC)c1ccc(NC(=S)NCC2CCCO2)cc1 (stereo not given),nt,i,i,i,nt,i,nt,nt,nt,nt,nt
CC(C)CN(CC(C)C)C(=O)COc1ccccc1C(N)=O,nt,i,i,i,i,i,nt,nt,nt,nt,nt
CC(C)C(O)(C#CCN1CCCC1)c1ccccc1 (stereo not given),i,101.9,i,i,i,i,i,i,i,i,i
NC(=O)c1ccc2nc(NC(=O)c3ccc(N)cc3)sc2c1,nt,30.8,i,i,i,i,i,i,17.6,i,18.2
Cc1ccc(S(=O)(=O)Nc2ccc(NC(=O)c3cccs3)cc2)cc1,nt,i,i,i,nt,i,nt,nt,nt,nt,nt
Cc1nc2ccc(S(=O)(=O)NC(C(=O)Nc3nc4ccc(Cl)cc4s3)C(C)C)cc2s1 (stereo not given),i,30,i,i,nt,i,i,i,i,i,i
Oc1ccc(Cl)cc1Cc1cc(Cl)ccc1O,i,62,i,i,i,i,39,i,36,28,32
O=C(CN(c1cccc(C(F)(F)F)c1)S(=O)(=O)c1ccc(Cl)c([N+](=O)[O-])c1)NCc1ccccc1Cl,i,i,i,i,i,i,nt,nt,nt,nt,nt
Cc1nn(-c2ccccc2)c2sc(C(=O)NC3CC3)cc12,i,45,i,i,i,i,i,i,i,i,i
CNC(=S)N/N=C/c1c(C)nn(-c2ccccc2)c1Cl,i,i,i,i,i,i,nt,nt,nt,nt,nt
OC1(c2ccc(OC(F)F)cc2)CSC(=Nc2cccnc2)N1Cc1ccco1 (stereo not given),nt,35.4,i,i,i,i,i,i,i,i,12.6
CNc1nc(N)c(C(=O)C23CC4CC(CC(C4)C2)C3)s1,nt,31,i,i,nt,i,i,i,i,i,i
